# Assay results from ChEMBL document CHEMBL4028864 (J Med Chem, 2017).
# The source made the active and inactive calls. The calls are words filed in the database; no cut-off is given here.
# What was measured:
# [1] = target: Tyrosine-protein kinase JAK2 (Homo sapiens, UniProt O60674); assay: Inhibition of wild type human JAK2 (A829 to G1132 residues) expressed in mammalian cells assessed as residual activity at 1 uM by KINOMEscan assay relative to control; type: cell-based
# [2] = test system: MOLM-14; assay: Induction of apoptosis in human MOLM14 cells assessed as increase in cleaved PARP level at 1 to 6 uM after 24 hrs by immunoblotting analysis; type: functional, cell-based
# Outline: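 KMS-12-BM and MOLM-14 cells were treated for 24 h and then lysed. Cleaved PARP was detected by immunoblotting.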
# [3] = target: Protein deacetylase HDAC6 (Homo sapiens) (UniProt Q9UBN7); assay: Inhibition of HDAC6 in human KMS-12-BM cells assessed as increase in acetylated tubulin level up to 6 uM after 16 hrs by immunoblotting analysis; type: cell-based
# Outline: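 KMS-12-BM and MOLM-14 cells were treated for 16 h and then lysed. Acetylated tubulin was detected by immunoblotting, and membranes were reprobed for total tubulin as loading control.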
# [4] = target: Histone deacetylase 3/Nuclear receptor corepressor 2 (HDAC3/NCoR2) (Homo sapiens, UniProt O15379); assay: Inhibition of human recombinant HDAC3 (1 to 428 residues)/N-terminal GST-tagged NCOR2 (395 to 489 residues) expressed in Baculovirus infected insect cells in presence of ATP
# Outline: (§1)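 HDAC enzyme inhibition was run by a contract laboratory.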
# [5] = target: Histone deacetylase 1 (Homo sapiens, UniProt Q13547); assay: Inhibition of C-terminal FLAG His tagged full length human recombinant HDAC1 (1 to 482 residues) expressed in baculovirus infected sf21 cells using RHKKAc as substrate in presence of ATP
# [6] = target: T1, Protein deacetylase HDAC6 (Homo sapiens, UniProt Q9UBN7); assay: Inhibition of N-terminal GST tagged human HDAC6 (1 to 1215 residues) expressed in baculovirus infected insect cells using RHKKAc as substrate in presence of ATP
# T1 sequence (Q9UBN7 whole entry): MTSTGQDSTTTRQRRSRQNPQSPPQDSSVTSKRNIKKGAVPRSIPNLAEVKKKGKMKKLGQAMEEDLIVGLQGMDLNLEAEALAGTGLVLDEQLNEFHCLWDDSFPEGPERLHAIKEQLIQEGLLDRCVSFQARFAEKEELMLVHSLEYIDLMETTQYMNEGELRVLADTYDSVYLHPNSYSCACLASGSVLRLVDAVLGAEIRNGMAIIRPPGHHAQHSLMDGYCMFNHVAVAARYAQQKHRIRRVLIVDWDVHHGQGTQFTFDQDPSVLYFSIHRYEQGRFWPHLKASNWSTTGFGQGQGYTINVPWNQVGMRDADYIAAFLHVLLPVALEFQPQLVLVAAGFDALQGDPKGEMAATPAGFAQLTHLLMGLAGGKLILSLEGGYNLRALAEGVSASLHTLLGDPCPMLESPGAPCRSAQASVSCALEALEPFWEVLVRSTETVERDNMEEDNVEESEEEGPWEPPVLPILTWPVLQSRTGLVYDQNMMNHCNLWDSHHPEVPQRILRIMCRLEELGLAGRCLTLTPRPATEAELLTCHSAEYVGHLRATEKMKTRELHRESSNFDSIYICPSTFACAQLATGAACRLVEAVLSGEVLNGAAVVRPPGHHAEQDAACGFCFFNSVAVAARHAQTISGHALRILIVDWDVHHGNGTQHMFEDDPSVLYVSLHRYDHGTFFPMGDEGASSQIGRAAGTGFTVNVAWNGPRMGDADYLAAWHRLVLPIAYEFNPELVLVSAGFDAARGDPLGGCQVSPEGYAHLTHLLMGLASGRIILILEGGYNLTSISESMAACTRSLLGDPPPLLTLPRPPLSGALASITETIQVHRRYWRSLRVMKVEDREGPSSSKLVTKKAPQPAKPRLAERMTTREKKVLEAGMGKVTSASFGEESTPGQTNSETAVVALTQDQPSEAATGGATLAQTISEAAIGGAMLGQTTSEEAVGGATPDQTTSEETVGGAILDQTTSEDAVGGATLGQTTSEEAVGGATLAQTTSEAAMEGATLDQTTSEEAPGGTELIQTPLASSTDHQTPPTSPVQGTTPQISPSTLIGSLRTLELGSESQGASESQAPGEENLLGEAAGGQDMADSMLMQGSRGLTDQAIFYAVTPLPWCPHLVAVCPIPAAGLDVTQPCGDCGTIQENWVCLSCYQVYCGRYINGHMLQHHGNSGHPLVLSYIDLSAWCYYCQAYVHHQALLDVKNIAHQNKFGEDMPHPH
# [7] = target: Histone deacetylase 2 (Homo sapiens, UniProt Q92769); assay: Inhibition of C-terminal GST tagged human recombinant HDAC2 (1 to 488 residues) expressed in Baculovirus infected insect cells in presence of ATP; outline: as §1
# [8] = target: Histone deacetylase 5 (Homo sapiens, UniProt Q9UQL6); assay: Inhibition of C-terminal His tagged human recombinant HDAC5 (657 to 1123 residues) expressed in Baculovirus infected insect cells in presence of ATP; outline: as §1
# [9] = Clearance in Wistar rat at 1 mg/kg, iv by LC-MS/MS analysis; type: ADME, organism-based; conditions: in vivo
# Outline: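 Wistar rats given a single 1 mg/kg iv dose. Plasma concentration–time profiles were plotted as mean ± SEM and sampled through 24 h postdose. Values were taken from the iv profile.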
# [10] = target: Non-receptor tyrosine-protein kinase TYK2 (Homo sapiens, UniProt P29597); assay: Inhibition of human TYK2 using KKSRGDYMTMQIG as substrate in presence of [gamma-33P]-ATP
# Outline: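 Kinase inhibition was tested by radiometric "Hotspot" profiling at a contract laboratory with 10 μM ATP.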
# Chain of Tyrosine-protein kinase JAK2 (O60674 whole entry, the tested form may be a part): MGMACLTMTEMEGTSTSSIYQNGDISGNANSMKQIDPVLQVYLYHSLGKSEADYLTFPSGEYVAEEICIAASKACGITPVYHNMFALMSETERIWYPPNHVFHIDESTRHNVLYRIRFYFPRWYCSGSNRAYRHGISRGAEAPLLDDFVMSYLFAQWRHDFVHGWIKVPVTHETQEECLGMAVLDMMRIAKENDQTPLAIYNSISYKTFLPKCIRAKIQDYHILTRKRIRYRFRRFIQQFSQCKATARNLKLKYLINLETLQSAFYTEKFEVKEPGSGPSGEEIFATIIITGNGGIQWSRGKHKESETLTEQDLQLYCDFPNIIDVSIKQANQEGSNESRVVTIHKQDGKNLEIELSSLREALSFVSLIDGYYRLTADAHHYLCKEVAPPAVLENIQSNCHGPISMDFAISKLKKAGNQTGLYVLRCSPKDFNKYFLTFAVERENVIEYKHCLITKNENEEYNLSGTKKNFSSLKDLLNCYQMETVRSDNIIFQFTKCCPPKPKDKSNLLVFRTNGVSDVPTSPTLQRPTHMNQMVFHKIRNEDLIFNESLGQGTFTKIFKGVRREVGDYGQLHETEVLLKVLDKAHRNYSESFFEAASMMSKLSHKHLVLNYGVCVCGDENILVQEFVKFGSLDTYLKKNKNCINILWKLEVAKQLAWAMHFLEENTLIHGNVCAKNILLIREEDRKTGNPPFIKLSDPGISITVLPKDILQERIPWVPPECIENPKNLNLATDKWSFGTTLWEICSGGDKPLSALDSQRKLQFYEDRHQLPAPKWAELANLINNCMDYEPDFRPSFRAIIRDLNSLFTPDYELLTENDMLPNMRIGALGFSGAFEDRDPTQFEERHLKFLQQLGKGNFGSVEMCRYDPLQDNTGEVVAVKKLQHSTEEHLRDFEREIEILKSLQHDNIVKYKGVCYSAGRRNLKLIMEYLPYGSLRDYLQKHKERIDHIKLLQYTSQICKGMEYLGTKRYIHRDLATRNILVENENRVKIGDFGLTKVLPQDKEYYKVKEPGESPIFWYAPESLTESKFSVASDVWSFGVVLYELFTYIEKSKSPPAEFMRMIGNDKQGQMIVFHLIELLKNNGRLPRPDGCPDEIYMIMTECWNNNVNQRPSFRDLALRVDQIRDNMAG
# Chain of Histone deacetylase 1 (Q13547 whole entry, the tested form may be a part): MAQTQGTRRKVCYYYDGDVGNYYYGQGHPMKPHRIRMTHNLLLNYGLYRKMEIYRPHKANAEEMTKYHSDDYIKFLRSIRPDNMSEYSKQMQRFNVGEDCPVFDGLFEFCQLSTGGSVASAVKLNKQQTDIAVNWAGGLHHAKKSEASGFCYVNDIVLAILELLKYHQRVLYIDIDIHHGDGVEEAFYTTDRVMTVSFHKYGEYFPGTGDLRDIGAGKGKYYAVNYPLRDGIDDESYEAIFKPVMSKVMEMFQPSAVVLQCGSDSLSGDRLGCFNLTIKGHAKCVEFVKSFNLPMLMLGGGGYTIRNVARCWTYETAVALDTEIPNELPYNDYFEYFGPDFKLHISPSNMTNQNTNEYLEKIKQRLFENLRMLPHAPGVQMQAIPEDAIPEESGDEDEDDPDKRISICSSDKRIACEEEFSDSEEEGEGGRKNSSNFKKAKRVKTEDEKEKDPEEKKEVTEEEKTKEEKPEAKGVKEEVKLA
# Chain of Non-receptor tyrosine-protein kinase TYK2 (P29597 whole entry): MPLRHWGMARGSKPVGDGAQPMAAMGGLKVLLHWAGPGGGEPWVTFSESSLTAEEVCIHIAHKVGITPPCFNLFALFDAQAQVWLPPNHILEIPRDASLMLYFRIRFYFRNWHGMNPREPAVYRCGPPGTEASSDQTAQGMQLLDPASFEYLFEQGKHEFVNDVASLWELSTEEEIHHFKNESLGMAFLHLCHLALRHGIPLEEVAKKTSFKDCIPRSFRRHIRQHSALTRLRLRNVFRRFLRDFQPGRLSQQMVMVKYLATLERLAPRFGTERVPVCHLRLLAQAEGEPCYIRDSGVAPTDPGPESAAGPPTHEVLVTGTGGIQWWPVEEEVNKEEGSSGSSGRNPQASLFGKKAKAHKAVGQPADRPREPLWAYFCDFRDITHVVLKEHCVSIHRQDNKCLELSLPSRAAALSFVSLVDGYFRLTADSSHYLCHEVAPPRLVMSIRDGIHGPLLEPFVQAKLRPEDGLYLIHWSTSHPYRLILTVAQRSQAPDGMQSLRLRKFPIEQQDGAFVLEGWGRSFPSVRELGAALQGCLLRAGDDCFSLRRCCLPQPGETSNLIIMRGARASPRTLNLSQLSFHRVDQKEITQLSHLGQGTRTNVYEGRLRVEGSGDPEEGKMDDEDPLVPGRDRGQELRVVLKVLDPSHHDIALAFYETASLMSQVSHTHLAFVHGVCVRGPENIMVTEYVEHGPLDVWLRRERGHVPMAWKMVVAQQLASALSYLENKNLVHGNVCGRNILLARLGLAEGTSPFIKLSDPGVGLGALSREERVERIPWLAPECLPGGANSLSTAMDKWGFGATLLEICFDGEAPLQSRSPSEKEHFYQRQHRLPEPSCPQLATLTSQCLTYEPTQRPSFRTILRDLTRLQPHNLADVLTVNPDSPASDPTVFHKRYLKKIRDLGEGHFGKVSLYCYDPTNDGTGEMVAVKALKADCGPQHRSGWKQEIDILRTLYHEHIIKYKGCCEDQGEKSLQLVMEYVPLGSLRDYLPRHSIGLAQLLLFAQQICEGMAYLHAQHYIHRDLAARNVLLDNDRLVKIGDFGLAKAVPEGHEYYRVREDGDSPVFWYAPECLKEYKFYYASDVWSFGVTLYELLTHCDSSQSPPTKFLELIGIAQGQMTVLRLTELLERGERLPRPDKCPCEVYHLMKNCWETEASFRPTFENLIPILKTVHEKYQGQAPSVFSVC
# Chain of Histone deacetylase 2 (Q92769 whole entry, the tested form may be a part): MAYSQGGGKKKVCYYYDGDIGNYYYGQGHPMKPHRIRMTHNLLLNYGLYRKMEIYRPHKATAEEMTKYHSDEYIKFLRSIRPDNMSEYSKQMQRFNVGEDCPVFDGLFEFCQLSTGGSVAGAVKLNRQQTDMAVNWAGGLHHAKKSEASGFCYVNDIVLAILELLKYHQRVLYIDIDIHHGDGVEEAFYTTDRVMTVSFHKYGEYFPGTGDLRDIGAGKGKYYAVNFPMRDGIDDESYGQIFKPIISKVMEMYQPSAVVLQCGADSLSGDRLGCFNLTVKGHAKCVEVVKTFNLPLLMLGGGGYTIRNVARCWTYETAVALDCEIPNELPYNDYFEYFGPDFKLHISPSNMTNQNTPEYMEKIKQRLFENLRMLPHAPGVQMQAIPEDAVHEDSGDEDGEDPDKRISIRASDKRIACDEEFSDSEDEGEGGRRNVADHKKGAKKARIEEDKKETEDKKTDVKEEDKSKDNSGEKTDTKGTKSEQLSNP
# Chain of Histone deacetylase 5 (Q9UQL6 whole entry, the tested form may be a part): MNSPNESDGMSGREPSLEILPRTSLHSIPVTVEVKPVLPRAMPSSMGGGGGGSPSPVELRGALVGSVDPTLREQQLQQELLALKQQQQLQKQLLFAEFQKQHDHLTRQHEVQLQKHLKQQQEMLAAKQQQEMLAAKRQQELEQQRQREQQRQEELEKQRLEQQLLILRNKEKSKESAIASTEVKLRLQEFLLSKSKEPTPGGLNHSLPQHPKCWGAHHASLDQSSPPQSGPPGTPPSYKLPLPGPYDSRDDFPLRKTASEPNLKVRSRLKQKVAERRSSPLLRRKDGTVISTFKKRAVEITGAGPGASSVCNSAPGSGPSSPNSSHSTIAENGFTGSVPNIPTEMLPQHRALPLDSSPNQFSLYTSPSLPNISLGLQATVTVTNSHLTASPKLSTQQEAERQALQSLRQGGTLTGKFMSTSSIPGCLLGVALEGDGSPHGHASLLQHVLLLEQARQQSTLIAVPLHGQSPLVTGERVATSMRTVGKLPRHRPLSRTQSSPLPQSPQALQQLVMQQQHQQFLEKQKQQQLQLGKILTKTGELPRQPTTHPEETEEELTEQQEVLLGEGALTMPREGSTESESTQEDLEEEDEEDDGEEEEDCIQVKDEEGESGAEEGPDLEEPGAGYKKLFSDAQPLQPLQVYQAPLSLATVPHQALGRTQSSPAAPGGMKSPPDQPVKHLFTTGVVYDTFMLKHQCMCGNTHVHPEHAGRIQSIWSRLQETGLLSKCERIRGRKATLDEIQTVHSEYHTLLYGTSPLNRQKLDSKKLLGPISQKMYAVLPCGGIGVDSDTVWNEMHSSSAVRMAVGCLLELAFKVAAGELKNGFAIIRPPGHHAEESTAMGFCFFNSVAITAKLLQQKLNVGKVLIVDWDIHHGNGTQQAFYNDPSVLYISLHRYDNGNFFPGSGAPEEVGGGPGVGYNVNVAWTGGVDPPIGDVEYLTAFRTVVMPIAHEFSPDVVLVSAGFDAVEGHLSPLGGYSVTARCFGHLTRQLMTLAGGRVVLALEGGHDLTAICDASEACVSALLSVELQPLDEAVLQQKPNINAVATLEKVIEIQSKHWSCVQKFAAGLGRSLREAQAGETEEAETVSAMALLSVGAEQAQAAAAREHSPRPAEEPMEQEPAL
smiles,measurement,setting,value
O=C(CCCCCCn1cc(-c2ncnc3[nH]ccc23)cn1)NO,Activity,[1],0%
same,Activity,[2],Dose-dependent effect
same,inhibition,[3],Active
same,IC50,[4],3.9 nM
same,IC50,[5],6.9 nM
same,IC50,[6],1.4 nM
same,IC50,[7],5.8 nM
same,IC50,[8],10.5 µM
same,clearance,[9],95.1 mL/min/kg
same,IC50,[10],188 nM
